Measurements published in article PMC9925696 (Neuro-Oncology, 2022).
Entries after “also recorded” stand apart in the source; their conditions may differ. Marks after values point to notes of the source that are not given here.

How the values were obtained:
[1] = DS-1001 concentration in resected tumor tissue, plasma and CSF; format: in vivo, human; settings: for DS-1001 concentration in resected tumor tissue: free form
Outline: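 Drug levels were measured by validated LC-MS/MS and expressed as the free form. CSF was collected at screening and on cycle 1 day 15 (±3 days). Resected tumor and matched plasma were taken on the day of salvage surgery, after oral twice-daily dosing continued until surgery. Where a patient gave several tumor samples, the range is given. The brain/plasma ratio used the matched plasma sample.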

[2] = Plasma pharmacokinetics of DS-1001; format: in vivo, human; settings: for Increase in Cmax and AUC0-8 h with dose: day 1 and day 8 of cycle 1
[3] = mice, preclinical; cited from earlier work
[4] = tested on: D-2-hydroxyglutarate (D-2-HG); assay: D-2-HG concentration in resected tumor tissue; format: in vivo, human
Outline: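 Patients with IDH1-R132 glioma who were scheduled for salvage surgery after progression took the oral test compound twice daily until surgery. Tumor was resected on the day of surgery, homogenized in 0.1 w/v% bovine serum albumin solution, and derivatized with diacetyl-l-tartaric anhydride. D-2-HG was then quantified by LC-MS/MS against a commercial D-2-HG reference standard. On-treatment values were compared with matched archived frozen tumor from previous surgery, where available.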

Safety evaluation = format: in vivo, human
Outline: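 Adults (≥20 years) with recurrent/progressive grade 2-4 IDH1-R132 glioma received oral twice-daily dosing in 21-day cycles at 125-1400 mg (six levels). Escalation used a modified continual reassessment method (Bayesian logistic regression, overdose control) with cohorts of 3-6 patients and DLT assessment over the 21-day cycle. TEAEs were recorded up to 28 days after the last dose, graded by CTCAE v4.0 and counted once per patient at worst severity. LVEF was monitored by echocardiography or MUGA.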

[5] = tested on: recurrent/progressive IDH1-mutant (R132) glioma; assay: Tumor response by RANO / RANO-LGG, PFS, treatment duration; format: in vivo, human; settings: for Duration of CR: still on treatment
Outline: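 MRI was performed every 6 weeks. Investigators classed tumors at enrollment as contrast-enhancing (assessed by RANO) or non-enhancing (assessed by RANO-LGG). Longest and orthogonal diameters were measured on the largest FLAIR/T2 slice. Best overall response required a confirmatory scan at least 4 weeks later. ORR counted CR, PR and MR. PFS ran from first dose to progression or death. Dosing was oral twice daily, continued until progression or intolerable toxicity.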

[6] = tested on: orthotopic patient-derived xenograft model; settings: continuous administration, preclinical; cited from earlier work
[7] = Patient #003, 500 mg bid, 16.9 h after last dose
[8] = Patient #006, 700 mg bid, 7.2 h after last dose
[9] = 12 non-enhancing tumors, RANO-LGG
[10] = non-enhancing (n = 12), RANO-LGG

Cc1cn(C(=O)c2c(-c3c(Cl)cc(Cl)cc3Cl)noc2C(C)(C)F)c2cccc(/C=C/C(=O)O)c12 [DS-1001]
Brain/plasma concentration ratio [1, 7]: 0.77
DS-1001 concentration in resected tumor tissue [1, 7]: 5720 ng/g tissue
Brain/plasma concentration ratio ([1]; Patient #004, 500 mg bid, 4.1, 4.2 h after last dose): 0.19
Brain/plasma concentration ratio [1, 8]: 0.58
DS-1001 concentration in resected tumor tissue [1, 8]: 6130 ng/g tissue
DS-1001 in CSF ([1]; day 15 of cycle 1): appeared in CSF
Brain / tumor distribution of DS-1001 ([1]; resected tumor samples, salvage surgery): favorable brain distribution; also recorded: a high drug concentration was detected in all resected tumor samples
Increase in Cmax and AUC0-8 h with dose ([2]; 125 to 700 mg bid): approximately dose-proportional
Increase in Cmax and AUC0-8 h with dose ([2]; 700 to 1400 mg bid): less than dose-proportional
Median Tmax across dose range ([2]; day 1 of cycle 1, 125-1400 mg bid): 2 to 6 h
Median Tmax across dose range ([2]; day 8 of cycle 1, 125-1400 mg bid): 2 to 4 h
Steady-state levels achieved (plasma trough plateau) ([2]; most dose levels, except 1400 mg bid, data not shown): ≤ 4 days
Distribution to the brain [3]: good distribution to the brain
D-2-HG in on-treatment tumor tissue versus pre-treatment samples ([4]; 125 mg bid): significantly lower levels of D-2-HG compared with the pre-treatment samples
D-2-HG in on-treatment tumor tissue versus archived samples ([4]; seven on-treatment samples, 125-700 mg bid): significantly lower amount of D-2-HG compared with pre-study archived samples; also recorded: extremely low compared with matched archived samples; also recorded: lower than archived samples; also recorded: significantly low levels of D-2-HG
Patients with at least 1 AE of any grade or causality (Safety evaluation; 45 of 47): 95.7%
Tolerability / safety profile (Safety evaluation; 125-1400 mg bid oral): well tolerated; also recorded: favorable safety profile
Maximum tolerated dose (MTD) (Safety evaluation; 125-1400 mg bid oral, highest dose level 1400 mg bid): not reached
Alanine aminotransferase increased, all grades (Safety evaluation; N = 47): 4 (8.5) n (%)
Alanine aminotransferase increased, grade 3 (Safety evaluation; N = 47): 3 (6.4) n (%)
All AEs, grade 3 (Safety evaluation; N = 47): 20 (42.6) n (%)
Alopecia, all grades (Safety evaluation; N = 47): 13 (27.7) n (%)
Alopecia, grade 3 (Safety evaluation; N = 47): 0 n (%)
Arthralgia, all grades (Safety evaluation; N = 47): 13 (27.7) n (%)
Arthralgia, grade 3 (Safety evaluation; N = 47): 1 (2.1) n (%)
Aspartate aminotransferase increased, all grades (Safety evaluation; N = 47): 3 (6.4) n (%)
Aspartate aminotransferase increased, grade 3 (Safety evaluation; N = 47): 2 (4.3) n (%)
Back pain, all grades (Safety evaluation; N = 47): 10 (21.3) n (%)
Back pain, grade 3 (Safety evaluation; N = 47): 0 n (%)
Decreased appetite, all grades (Safety evaluation; N = 47): 5 (10.6) n (%)
Decreased appetite, grade 3 (Safety evaluation; N = 47): 0 n (%)
Diarrhea, all grades (Safety evaluation; N = 47): 22 (46.8) n (%)
Diarrhea, grade 3 (Safety evaluation; N = 47): 2 (4.3) n (%)
Dose interruption due to arthralgia (Safety evaluation; N = 47): 10.6%
Dose interruption due to neutrophil count decreased (Safety evaluation; N = 47): 12.8%
Dose reduction associated with alanine aminotransferase increased (Safety evaluation; N = 47): 4.3%
Dose reduction associated with arthralgia (Safety evaluation; N = 47): 10.6%
Dose reduction associated with back pain (Safety evaluation; N = 47): 6.4%
Dose reduction associated with neck pain (Safety evaluation; N = 47): 2.1%
Dose reduction associated with neutrophil count decreased (Safety evaluation; N = 47): 6.4%
Dose reduction associated with white blood cell count decreased (Safety evaluation; N = 47): 4.3%
Dry skin, all grades (Safety evaluation; N = 47): 10 (21.3) n (%)
Dry skin, grade 3 (Safety evaluation; N = 47): 0 n (%)
Feces soft, all grades (Safety evaluation; N = 47): 6 (12.8) n (%)
Feces soft, grade 3 (Safety evaluation; N = 47): 0 n (%)
Grade 4 or 5 AEs or serious drug-related AEs (Safety evaluation; N = 47): No grade 4 or 5 AEs or serious drug-related AEs were reported
Headache, all grades (Safety evaluation; N = 47): 11 (23.4) n (%)
Headache, grade 3 (Safety evaluation; N = 47): 1 (2.1) n (%)
Hypophosphatemia, all grades (Safety evaluation; N = 47): 2 (4.3) n (%)
Hypophosphatemia, grade 3 (Safety evaluation; N = 47): 2 (4.3) n (%)
Nasopharyngitis, all grades (Safety evaluation; N = 47): 7 (14.9) n (%)
Nasopharyngitis, grade 3 (Safety evaluation; N = 47): 0 n (%)
Nausea, all grades (Safety evaluation; N = 47): 12 (25.5) n (%)
Nausea, grade 3 (Safety evaluation; N = 47): 0 n (%)
Neutrophil count decreased, all grades (Safety evaluation; N = 47): 7 (14.9) n (%)
Neutrophil count decreased, grade 3 (Safety evaluation; N = 47): 6 (12.8) n (%)
Patients with TEAEs associated with dose reduction (Safety evaluation; N = 47): 27.7%
Patients with at least 1 dose interruption due to TEAEs (Safety evaluation; N = 47): 57.4%
Patients with at least 1 grade 3 AE (TEAE) (Safety evaluation; N = 47): 42.6%
Pruritus, all grades (Safety evaluation; N = 47): 14 (29.8) n (%)
Pruritus, grade 3 (Safety evaluation; N = 47): 0 n (%)
Rash, all grades (Safety evaluation; N = 47): 11 (23.4) n (%)
Rash, grade 3 (Safety evaluation; N = 47): 0 n (%)
Skin hyperpigmentation, all grades (Safety evaluation; N = 47): 25 (53.2) n (%)
Skin hyperpigmentation, grade 3 (Safety evaluation; N = 47): 0 n (%)
Vomiting, all grades (Safety evaluation; N = 47): 9 (19.1) n (%)
Vomiting, grade 3 (Safety evaluation; N = 47): 0 n (%)
White blood cell count decreased, all grades (Safety evaluation; N = 47): 3 (6.4) n (%)
White blood cell count decreased, grade 3 (Safety evaluation; N = 47): 3 (6.4) n (%)
Alanine aminotransferase increased, grade 3 (Safety evaluation; N = 47, text): 6.4%
Alopecia, any grade (Safety evaluation; N = 47, text): 27.7%
Arthralgia, any grade (Safety evaluation; N = 47, text): 27.7%
Aspartate aminotransferase increased, grade 3 (Safety evaluation; N = 47, text): 4.3%
Back pain, any grade (Safety evaluation; N = 47, text): 21.3%
Diarrhea, any grade (Safety evaluation; N = 47, text): 46.8%
Diarrhea, grade 3 (Safety evaluation; N = 47, text): 4.3%
Dry skin, any grade (Safety evaluation; N = 47, text): 21.3%
Headache, any grade (Safety evaluation; N = 47, text): 23.4%
Hypophosphatemia, grade 3 (Safety evaluation; N = 47, text): 4.3%
Nausea, any grade (Safety evaluation; N = 47, text): 25.5%
Neutrophil count decreased, grade 3 (Safety evaluation; N = 47, text): 12.8%
Pruritus, any grade (Safety evaluation; N = 47, text): 29.8%
Rash, any grade (Safety evaluation; N = 47, text): 23.4%
Skin hyperpigmentation, any grade (Safety evaluation; N = 47, text): 53.2%
White blood cell count decreased, grade 3 (Safety evaluation; N = 47, text): 6.4%
Dose-limiting toxicity (DLT) (Safety evaluation; at 1000 mg bid): One DLT, grade 3 white blood cell count decreased
Dose modification due to pain (Safety evaluation; doses ≤250 mg bid): no dose modification due to pain
Dose modification due to pain (Safety evaluation; doses ≥500 mg bid): most patients who received long-term administration of DS-1001 required dose modifications due to episodes of pain
Discontinued due to an AE (alanine aminotransferase increased) (Safety evaluation; of 39 patients who discontinued): 1 patients
All AEs, all grades (Safety evaluation; safety analysis set N = 47): 45 (95.7) n (%)
Response by 1p/19q codeletion status ([5]; 1p/19q-codeleted vs non-codeleted): Measurable response was observed in both 1p/19q-codeleted and non-codeleted cases
Number of MRs [5, 9]: 3
Number of PRs [5, 9]: 1
Number of CRs ([5]; 35 enhancing tumors, RANO): 2
Number of PRs ([5]; 35 enhancing tumors, RANO): 4
Median response duration ([5]; both lesion types): has not been reached
Doses at which responses were observed ([5]; data limited): ≥ 125 mg bid
Confirmed best overall response: complete response ([5]; enhancing (n = 35), RANO): 2 (5.7) n (%)
Confirmed best overall response: partial response ([5]; enhancing (n = 35), RANO): 4 (11.4) n (%)
Confirmed best overall response: progressive disease ([5]; enhancing (n = 35), RANO): 17 (48.6) n (%)
Confirmed best overall response: stable disease ([5]; enhancing (n = 35), RANO): 11 (31.4) n (%)
Objective response rate ([5]; enhancing (n = 35), RANO): 6 (17.1) n (%)
Confirmed best overall response: not evaluated ([5]; enhancing (n = 35), treatment discontinued before first response assessment): 1 (2.9)^b n (%)
Median progression-free survival ([5]; enhancing glioma cohort, all doses, 95% CI 6.1 to 17.7 weeks): 10.4 weeks
Median progression-free survival ([5]; enhancing glioma cohort, 95% CI 6.1 to 17.7 months (abstract)): 10.4 months
Patients with tumor measurements decreased from baseline ([5]; enhancing tumors, 15 of 35): 42.9%
Objective response rate ([5]; enhancing tumors, RANO): 17.1%
Confirmed best overall response: not evaluated ([5]; non-enhancing (n = 12)): 0 (0.0) n (%)
Confirmed best overall response: complete response [5, 10]: 0 (0.0) n (%)
Confirmed best overall response: minor response [5, 10]: 3 (25.0) n (%)
Confirmed best overall response: partial response [5, 10]: 1 (8.3) n (%)
Confirmed best overall response: progressive disease [5, 10]: 0 (0.0) n (%)
Confirmed best overall response: stable disease [5, 10]: 8 (66.7) n (%)
Objective response rate [5, 10]: 4 (33.3) n (%)
Median progression-free survival ([5]; non-enhancing glioma cohort, 95% CI 24.1 to not reached): not reached
Patients with tumor measurements decreased from baseline ([5]; non-enhancing tumors, 11 of 12): 91.7%
Objective response rate ([5]; non-enhancing tumors, RANO-LGG): 33.3%
Duration of CR ([5]; patient with IDH1-mutant anaplastic oligodendroglioma): approximately 95 weeks
Duration of CR ([5]; patient with astrocytoma (IDH-mutant, grade 4)): approximately 174 weeks
D-2-HG [6]: D-2-HG reduction
Tumor growth [6]: Tumor growth inhibition
